Source: ChEMBL document CHEMBL4145644 (J Nat Prod, 2018)

Columns and labels:
[1] = test system: Mycolicibacterium smegmatis; test: Antimicrobial activity against Mycobacterium smegmatis KB42 assessed as zone of inhibition at 1 ug/disc measured after 24 to 48 hrs by paper disc method; type: functional; settings: read-out: IZ
Bacillus spizizenii = test: Antimicrobial activity against Bacillus subtilis KB211 ATCC 6633 assessed as zone of inhibition at 1 ug/disc measured after 24 to 48 hrs by paper disc method; type: functional; settings: ATCC 6633 KB211, read-out: IZ
In short: (§1)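 Bacteria on nutrient agar (0.5% peptone, 0.5% meat extract, 0.8% agar, pH 7.0), 37 °C, 24 h. Inoculum 0.5% for B. subtilis, E. coli, K. pneumoniae, P. vulgaris; 0.2% for K. rhizophila. 6 mm discs carrying 10 μL compound solution. Zone of inhibition measured.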

Kocuria rhizophila = test: Antimicrobial activity against Kocuria rhizophila KB212 ATCC 9341 assessed as zone of inhibition at 1 ug/disc measured after 24 to 48 hrs by paper disc method; type: functional, Kocuria rhizophila DC2201; settings: read-out: IZ; in short: as §1
Staphylococcus aureus = test: Antimicrobial activity against Staphylococcus aureus KB210 ATCC 6538p assessed as zone of inhibition at 1 ug/disc measured after 24 to 48 hrs by paper disc method; type: functional; settings: read-out: IZ
In short: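 Nutrient agar (0.5% peptone, 0.5% meat extract, 0.8% agar, pH 7.0) inoculated at 0.2% with S. aureus ATCC 6538p. 6 mm filter discs impregnated with 10 μL compound solution were applied. Plates were incubated at 37 °C for 24 h and inhibition zones were measured.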

Klebsiella pneumoniae = test: Antimicrobial activity against Klebsiella pneumoniae KB214 ATCC 10031 assessed as zone of inhibition at 1 ug/disc measured after 24 to 48 hrs by paper disc method; type: functional; settings: read-out: IZ
In short: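 Paper disc diffusion with 6 mm sterile filter discs, each loaded with 10 μL of compound solution and placed on nutrient agar (0.5% peptone, 0.5% meat extract, 0.8% agar, pH 7.0). Plates seeded with 0.5% inoculum and incubated at 37 °C for 24 h. Inhibition zone diameters measured after incubation.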

Xanthomonas campestris = test: Antimicrobial activity against Xanthomonas campestris pv. oryzae KB88 assessed as zone of inhibition at 1 ug/disc measured after 24 to 48 hrs by paper disc method; type: functional; settings: read-out: IZ
In short: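 Paper disc diffusion with 6 mm sterile filter discs, each loaded with 10 μL of compound solution and placed on nutrient agar (0.5% peptone, 0.5% meat extract, 0.8% agar, pH 7.0). Plates seeded with 1.0% inoculum and incubated at 27 °C for 24 h. Inhibition zone diameters measured after incubation.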

Pseudomonas aeruginosa = test: Antimicrobial activity against Pseudomonas aeruginosa KB359 NBRC 12582 assessed as zone of inhibition at 1 ug/disc measured after 24 to 48 hrs by paper disc method; type: functional; settings: read-out: IZ
In short: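 Pseudomonas aeruginosa NBRC 12582 on nutrient agar (0.5% peptone, 0.5% meat extract, 0.8% agar, pH 7.0), 1.0% inoculation, 37 °C, 24 h. Discs (6 mm) impregnated with 10 μL compound solution placed on plate. Inhibition zones measured.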

Proteus vulgaris = test: Antimicrobial activity against Proteus vulgaris KB127 NBRC 3167 assessed as zone of inhibition at 1 ug/disc measured after 24 to 48 hrs by paper disc method; type: functional; settings: read-out: IZ; in short: as §1
Escherichia coli = test: Antimicrobial activity against Escherichia coli KB213 NIHJ assessed as zone of inhibition at 1 ug/disc measured after 24 to 48 hrs by paper disc method; type: functional; settings: read-out: IZ; in short: as §1
Saccharomyces cerevisiae [2] = test: Antimicrobial activity against Saccharomyces cerevisiae harboring 12genedelta0HSR-iERG6 mutant assessed as zone of inhibition at 10 ug/disc measured after 24 to 48 hrs by paper disc method; type: functional; settings: read-out: IZ
In short: (§2)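 Paper disc diffusion with 6 mm sterile filter discs, each loaded with 10 μL of compound solution and placed on agar plates. Plates incubated at 27 or 37 °C for 24−48 h, then inhibition zones measured.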

Aspergillus niger = test: Antimicrobial activity against Aspergillus niger KF103 ATCC 6275 assessed as zone of inhibition at 10 ug/disc measured after 24 to 48 hrs by paper disc method; type: functional; settings: read-out: IZ
Saccharomyces cerevisiae [3] = test: Antimicrobial activity against Saccharomyces cerevisiae BY25929 harboring yrr2/yrs1/pdr1/pdr3 deletion mutant assessed as zone of inhibition at 10 ug/disc measured after 24 to 48 hrs by paper disc method; type: functional; settings: read-out: IZ; in short: as §2
Saccharomyces cerevisiae [4] = test: Antimicrobial activity against Saccharomyces cerevisiae BY4741 assessed as zone of inhibition at 10 ug/disc measured after 24 to 48 hrs by paper disc method; type: functional; settings: read-out: IZ
In short: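 S. cerevisiae BY4741 spread on YPD agar (1% yeast extract, 2% peptone, 2% glucose, 1.5% agar) at 1% inoculation. Sterile 6 mm filter discs loaded with 10 μL compound solution were placed on the plates. Plates were incubated at 27 °C for 48 h, then inhibition zones were measured.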

Candida albicans = test: Antimicrobial activity against Candida albicans KF1 ATCC 64548 assessed as zone of inhibition at 10 ug/disc measured after 24 to 48 hrs by paper disc method; type: functional; settings: read-out: IZ
Mucor racemosus = test: Antimicrobial activity against Mucor racemosus KF223 assessed as zone of inhibition at 10 ug/disc measured after 24 to 48 hrs by paper disc method; type: functional; settings: read-out: IZ
Saccharomyces cerevisiae [5] = test: Antimicrobial activity against Saccharomyces cerevisiae KF237 ATCC 9763 assessed as zone of inhibition at 10 ug/disc measured after 24 to 48 hrs by paper disc method; type: functional; settings: read-out: IZ
Acholeplasma laidlawii = test: Antimicrobial activity against Acholeplasma laidlawii KB174 PG8 assessed as zone of inhibition at 1 ug/disc measured after 24 to 48 hrs by paper disc method; type: functional; settings: read-out: IZ

## C[C@@H](O)[C@H]1C(=O)N2C(C(=O)O)=C(S[C@@H]3CN[C@H](C(=O)N(C)C)C3)[C@H](C)[C@H]12
[1]
  zone of inhibition at 1 µg/disc: 9.5 mm
Bacillus spizizenii
  zone of inhibition at 1 µg/disc: 24.1 mm
Kocuria rhizophila
  zone of inhibition at 1 µg/disc: 38 mm
Staphylococcus aureus
  zone of inhibition at 1 µg/disc: 35.2 mm
Klebsiella pneumoniae
  zone of inhibition at 1 µg/disc: 27 mm
Xanthomonas campestris
  zone of inhibition at 1 µg/disc: 31.6 mm
Pseudomonas aeruginosa
  zone of inhibition at 1 µg/disc: 47.3 mm
Proteus vulgaris
  zone of inhibition at 1 µg/disc: 37.8 mm
Escherichia coli
  zone of inhibition at 1 µg/disc: 31 mm

## C[C@@H]1[C@H](O)[C@@H](C)/C=C/C=C/C=C/C=C/C=C/C=C/C=C/[C@H](O[C@@H]2O[C@H](C)[C@@H](O)[C@H](N)[C@@H]2O)C[C@@H]2O[C@](O)(C[C@@H](O)C[C@@H](O)[C@H](O)CC[C@@H](O)C[C@@H](O)CC(=O)O[C@H]1C)C[C@H](O)[C@H]2C(=O)O [AMPHOTERICIN B]
Saccharomyces cerevisiae [2]
  zone of inhibition at 10 µg/disc: 9.8 mm
Aspergillus niger
  zone of inhibition at 10 µg/disc: 16.1 mm
Saccharomyces cerevisiae [3]
  zone of inhibition at 10 µg/disc: 11.7 mm
Saccharomyces cerevisiae [4]
  zone of inhibition at 10 µg/disc: 8.2 mm
Candida albicans
  zone of inhibition at 10 µg/disc: 13 mm
Mucor racemosus
  zone of inhibition at 10 µg/disc: 15.1 mm
Saccharomyces cerevisiae [5]
  zone of inhibition at 10 µg/disc: 14.5 mm

## CC[C@H]1OC(=O)[C@H](C)[C@@H](O[C@H]2C[C@@](C)(OC)[C@@H](O)[C@H](C)O2)[C@H](C)[C@@H](O[C@@H]2O[C@H](C)C[C@H](N(C)C)[C@H]2O)[C@](C)(O)C[C@@H](C)C(=O)[C@H](C)[C@@H](O)[C@]1(C)O [ERYTHROMYCIN]
Acholeplasma laidlawii
  zone of inhibition at 1 µg/disc: 28 mm
